The target in one assay is T1, OR2L13 (Homo sapiens) (UniProt Q8N349).
T1 sequence (whole entry): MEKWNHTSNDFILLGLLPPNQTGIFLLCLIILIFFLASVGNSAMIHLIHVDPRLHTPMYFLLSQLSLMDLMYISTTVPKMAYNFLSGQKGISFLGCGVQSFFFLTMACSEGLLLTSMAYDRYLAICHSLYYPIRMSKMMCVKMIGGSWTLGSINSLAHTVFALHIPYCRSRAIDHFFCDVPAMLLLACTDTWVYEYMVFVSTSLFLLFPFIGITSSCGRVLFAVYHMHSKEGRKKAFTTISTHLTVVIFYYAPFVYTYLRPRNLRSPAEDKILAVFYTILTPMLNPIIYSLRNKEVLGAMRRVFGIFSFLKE
As to conditions: stereoisomer not certain. A digest of the protocol: (§1)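 Each entry records the cell line, G-protein, co-transfected protein and tags used. Methods varied with the source, often transient luciferase assays in mammalian cell lines. A receptor–molecule pair is called responsive (active) if the original authors judged its signal statistically different from baseline and non-responsive (inactive) otherwise.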
As to `CCCCCCCCCCCC(=O)OC`, the “odorant receptor agonist call” value is “inactive”.

Take `CC(C)=CCCC(C)=CCCC(C)=CCO`: the “odorant receptor agonist call” value was “inactive”.

`CC(C=O)Cc1ccc(C(C)(C)C)cc1` (stereo not drawn): the “odorant receptor agonist call” value is “inactive”.

Consider `C=C1CCC2CC1C2(C)C` (stereo not drawn), for which the “odorant receptor agonist call” value was “inactive”.

In the case of `CCCCCCCCCCCCCC(=O)OCC`, the “odorant receptor agonist call” value was “inactive”.

Regarding `CCCCCCCCCCCCCCCCCC(=O)OC`, the “odorant receptor agonist call” value was “inactive”.

Turning to `CCCCCCCCCCCCCC(=O)O`, the “odorant receptor agonist call” value is “inactive”.

On to `CCCCCCCCCC(=O)OCC`, for which the “odorant receptor agonist call” value was “inactive”.

On to `CCCCCCCCCCCC(=O)OCC`, for which the “odorant receptor agonist call” value is “inactive”.

For the molecule `CC(=O)O`, the “odorant receptor agonist call” value was “inactive”.

In the case of `CCC(C)CO` (stereo not drawn), the “odorant receptor agonist call” value was “inactive”.

For the molecule `CCCCCCCCCCCCCCCC(=O)[O-].[H+]`, the “odorant receptor agonist call” value is “inactive”.

Turning to `C=C(C)C1CC=C(C)CC1` (stereo not drawn), the “odorant receptor agonist call” value is “inactive”.

Take `Cc1cnc(C)cn1`: the “odorant receptor agonist call” value is “inactive”.

As for `CCCCCCCC(=O)OCC`, the “odorant receptor agonist call” value is “inactive”.

`CCCCCCCCCCCCCC(=O)OC`: the “odorant receptor agonist call” value was “inactive”.

Take `CCCCCCCCCCCCCCCC(=O)OCC`: the “odorant receptor agonist call” value was “inactive”.

Regarding `CCCCCCCCCCCCCCCC(=O)OC`, the “odorant receptor agonist call” value is “inactive”.

Regarding `CCCCOCC(C)O` (stereo not drawn), the “odorant receptor agonist call” value is “inactive”.

With `CCCCCCCCCCCCCCCCCC(=O)[O-].[H+]`, the “odorant receptor agonist call” value is “inactive”.

`CC1=CCC2CC1C2(C)C` (stereo not drawn): the “odorant receptor agonist call” value was “inactive”.

With `Cc1cccc(C)c1C`, the “odorant receptor agonist call” value was “inactive”.

`CCCCCCCCCCCCCCCCCC(=O)OCC`: the “odorant receptor agonist call” value was “inactive”.

For another assay, the target named is T2, OR2M3 (Homo sapiens) (UniProt Q8NG83).
T2 sequence (whole entry): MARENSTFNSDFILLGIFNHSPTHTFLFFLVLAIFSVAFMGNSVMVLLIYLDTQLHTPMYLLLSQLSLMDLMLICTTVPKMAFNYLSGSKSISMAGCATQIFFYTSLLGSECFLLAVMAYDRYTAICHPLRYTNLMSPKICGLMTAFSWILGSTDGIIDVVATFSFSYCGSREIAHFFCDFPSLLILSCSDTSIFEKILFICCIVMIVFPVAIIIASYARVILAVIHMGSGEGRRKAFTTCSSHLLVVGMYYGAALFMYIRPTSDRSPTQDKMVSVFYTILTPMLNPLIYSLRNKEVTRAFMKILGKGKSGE
The following applies: stereoisomer not certain. A digest of the protocol:
as §1
For the molecule `CSCCCO`, the “odorant receptor agonist call” value was “inactive”.

In the case of `CCCCCC(=O)OCC`, the “odorant receptor agonist call” value is “inactive”.

On to `C=CCSC`, for which the “odorant receptor agonist call” value is “inactive”.

Regarding `CCC(C)COC(C)=O` (stereo not drawn), the “odorant receptor agonist call” value is “inactive”.

Regarding `C=C1CCC2CC1C2(C)C` (stereo not drawn), the “odorant receptor agonist call” value is “inactive”.

For `CC(=O)OCC=Cc1ccccc1`, the “odorant receptor agonist call” value was “inactive”.

As to `C=Cc1ccc(O)c(OC)c1`, the “odorant receptor agonist call” value was “inactive”.

Turning to `CC(C)CC=O`, the “odorant receptor agonist call” value was “inactive”.

As to `CC(C)CCO`, the “odorant receptor agonist call” value was “inactive”.

For `CCCCCCCCCC(=O)OCC`, the “odorant receptor agonist call” value was “inactive”.

Regarding `CSCCC=O`, the “odorant receptor agonist call” value is “inactive”.

Turning to `CC(=O)O`, the “odorant receptor agonist call” value was “inactive”.

Turning to `CCC(C)CO` (stereo not drawn), the “odorant receptor agonist call” value is “inactive”.

With `CCCC=CC=O`, the “odorant receptor agonist call” value was “inactive”.

For `C=C(C)C1CC=C(C)CC1` (stereo not drawn), the “odorant receptor agonist call” value was “inactive”.

For the molecule `CCCCCCCC(=O)OCC`, the “odorant receptor agonist call” value was “inactive”.

With `CC(C)=CC1CC(C)CCO1` (stereo not drawn), the “odorant receptor agonist call” value is “inactive”.

On to `CCCCCCCCC1CCC(=O)O1` (stereo not drawn), for which the “odorant receptor agonist call” value is “inactive”.

Regarding `CC1=CCC2CC1C2(C)C` (stereo not drawn), the “odorant receptor agonist call” value was “inactive”.

In the case of `CCOC(C)OCC`, the “odorant receptor agonist call” value is “inactive”.

The values are drawn from the M2OR odorant receptor database.
